In ChEMBL document CHEMBL4425087, “Antibacterial Azaphilones from an Endophytic Fungus, Colletotrichum sp. BS4” (2016):
≈ marks a conversion by molar mass, not a printed value. Calls of active or inactive are those of the source. The rule behind the calls is not given here.

Key:
[1] = tested on: Bacillus subtilis; test: Antibacterial activity against Bacillus subtilis DSM 1088 incubated for 24 hrs by disk diffusion method; type: functional
Outline: (§1)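 Standard control strains from the DSMZ collection (Braunschweig): E. coli and B. subtilis as common environmental strains, and S. aureus and P. aeruginosa as human pathogenic clinical strains. Run by the authors' previously described procedure.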

[2] = tested on: Escherichia coli; test: Antibacterial activity against Escherichia coli DSM 1116 incubated for 24 hrs by disk diffusion method; type: functional; outline: as §1
[3] = tested on: Staphylococcus aureus; test: Antibacterial activity against Staphylococcus aureus DSM 799 incubated for 24 hrs by disk diffusion method; type: functional; outline: as §1
[4] = tested on: Pseudomonas aeruginosa; test: Antibacterial activity against Pseudomonas aeruginosa DSM 22644 incubated for 24 hrs by disk diffusion method; type: functional; outline: as §1
[5] = tested on: THP-1; test: Cytotoxicity against human THP1 cells assessed as reduction in cell survival by measuring inhibition of intracellular ATP level at 0.01 to 100 uM after 48 hrs by ATPlite assay; type: functional, cell-based
Outline: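 THP-1 human acute monocytic leukemia cells, in vitro. ATPlite luminescence measures depletion of cytoplasmic ATP.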

[6] = tested on: THP-1; test: Cytotoxicity against human THP1 cells assessed as reduction in cell survival by measuring inhibition of mitochondrial metabolic activity at 0.01 to 100 uM after 48 hrs by resazurin assay; type: functional, cell-based
Outline: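 Human acute monocytic leukemia THP-1 cells, in vitro. Resazurin-based read-out measures inhibition of mitochondrial metabolic activity.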

[7] = tested on: Bacillus spizizenii; test: Antibacterial activity against Bacillus subtilis ATCC 6633 by disk diffusion method; type: functional
[8] = tested on: Brevibacillus brevis; test: Antibacterial activity against Bacillus brevis by disk diffusion method; type: functional

Row | Compound | MIC ([1]; DSM 1088, 24 h) [mg/L] | MIC ([2]; DSM 1116, 24 h) [mg/L] | MIC ([3]; DSM 799, 24 h) [mg/L] | MIC ([4]; DSM 22644, 24 h) [mg/L] | Activity [5] | Activity [6] | MIC [7] [mg/L] | MIC [8] [mg/L] | MIC [1] [mg/L] | MIC [2] [mg/L] | MIC [3] [mg/L] | MIC [4] [mg/L]
1 | CC[C@H](C)C(=O)[C@@H]1C(=O)O[C@@]2(C)C(=O)C=C3C=C(C)OC=C3[C@@H]12 | > 10 | > 10 | 5 (≈ 15.8 µM) | > 10 | inactive | inactive | – | – | – | – | – | –
2 | CC[C@H](C)C1=C2C(=O)O[C@@]3(C)C(=O)C=C4C=C(C)O[C@@H](O1)[C@@]4(O)[C@@]23O | 0.1 (≈ 0.287 µM) | 1 (≈ 2.87 µM) | > 10 | > 10 | inactive | inactive | – | – | – | – | – | –
3 | CC[C@H](C)C(=O)[C@H]1C(=O)O[C@@]2(C)C(=O)C=C3C=C(C)OC=C3[C@H]12 [CHERMESINONE B] | > 10 | > 10 | > 10 | > 10 | inactive | inactive | – | – | – | – | – | –
4 | CCCCCCCCCCCCCCCCCC[C@H](C)C(=O)C1=C2C3=COC(C)=CC3=CC(=O)[C@]2(C)OC1=O | – | – | – | – | – | – | 5 (≈ 9.28 µM) | 5 (≈ 9.28 µM) | – | – | – | –
5 | GENTAMICIN | – | – | – | – | – | – | – | – | 1 | 1 | 1 | 1
6 | CN[C@@H]1[C@H](O[C@H]2[C@H](O[C@H]3[C@H](O)[C@@H](O)[C@H](N=C(N)N)[C@@H](O)[C@@H]3N=C(N)N)O[C@@H](C)[C@]2(O)C=O)O[C@@H](CO)[C@H](O)[C@H]1O [STREPTOMYCIN] | 5 (≈ 8.6 µM) | 1 (≈ 1.72 µM) | 5 (≈ 8.6 µM) | 10 (≈ 17.2 µM) | – | – | – | – | – | – | – | –
7 | CC[C@H](C)C(=O)[C@H]1C(=O)O[C@@]2(C)C(=O)C=C3C=C(C)OC[C@H]3[C@H]12 | > 10 | 5 (≈ 15.7 µM) | > 10 | > 10 | inactive | inactive | – | – | – | – | – | –
